# Source: PubChem BioAssay (several laboratories)
# p97 inhibitor: inhibitors of human p97 ATPase; actives 0.42% (n = 220,000); recombinant p97 ATPase, Kinase-Glo ATP luminescence, 3 h; inhibition, % at 8 µM; AID 1481; in the data active = inhibition above about 15%;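 note: 0% = DMSO vehicle and 100% = wells lacking enzyme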
# APP 5'UTR act: activates APP 5'UTR luciferase reporter | SH-SY5Y APP 5'UTR luciferase reporter, luminescence; zero percent = DMSO vehicle wells | activation, % at 2 µM | actives 1% (n = 190,000) | AID 1276;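 active = activation above a set limit, based on mean plus 3 SD of controls, cut at about 140% in these data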
# Mdm2 ligase inh: inhibitors of human Mdm2 E3 ubiquitin ligase. Q00987. cell-based MDM2 ubiquitination luciferase reporter, 2 h; 0 = plate control, 100 = twice control, blank-subtracted. signal enhancement, % at 5 µM. actives 0.11% (n = 210,000). AID 1230;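 active = signal enhancement of 30% or more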;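 note: luminescence tracks abundance of the self-degrading MDM2-luciferase fusion protein; higher signal means inhibition of MDM2 E3 ligase activity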
#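 Assay system: stable mammalian line carrying autodegrading MDM2–luciferase fusion reporter; amount: 2000 cells seeded into each well; buffer or medium: DMEM; benchmarks: plate control and blank wells; signal: luciferase luminescence; timing: 2 h compound exposure at 37 °C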
# Wee1 stabilizer: inhibitors of human Wee1 degradation; P30291; HeLa Luc-Wee1K328M stability, luciferase luminescence; 100% = proteasome inhibitor MG132 effect; reporter increase, % at 5 µM; actives 1.2% (n = 220,000); AID 1321;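 active = activation above the mean of all tested compounds plus 3 SD, set per screening run, cut at about 8.8% in these data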;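 note: cells exposed to compound for 20 h before luminescence read; 0% = DMSO alone and 100% = MG132 at 30 µM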
# Target sequence (P30291 whole entry K328M): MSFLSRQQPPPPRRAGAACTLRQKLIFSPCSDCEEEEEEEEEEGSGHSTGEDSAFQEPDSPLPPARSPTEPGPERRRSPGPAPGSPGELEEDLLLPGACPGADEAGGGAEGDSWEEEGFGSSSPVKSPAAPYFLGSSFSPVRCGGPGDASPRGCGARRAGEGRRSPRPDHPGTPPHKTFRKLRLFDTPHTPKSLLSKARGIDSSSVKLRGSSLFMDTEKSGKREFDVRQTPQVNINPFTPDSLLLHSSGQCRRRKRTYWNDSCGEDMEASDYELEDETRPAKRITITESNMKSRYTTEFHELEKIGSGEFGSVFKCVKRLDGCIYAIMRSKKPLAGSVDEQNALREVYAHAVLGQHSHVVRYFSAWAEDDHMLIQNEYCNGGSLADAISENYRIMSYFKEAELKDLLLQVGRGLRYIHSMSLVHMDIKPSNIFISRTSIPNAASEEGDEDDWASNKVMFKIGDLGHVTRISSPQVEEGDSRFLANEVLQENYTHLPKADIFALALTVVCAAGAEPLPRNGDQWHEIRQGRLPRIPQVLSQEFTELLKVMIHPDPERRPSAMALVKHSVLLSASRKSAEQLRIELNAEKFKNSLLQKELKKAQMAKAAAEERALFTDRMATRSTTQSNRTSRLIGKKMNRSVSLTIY
# NF-kB expr up: raises NF-kB expression in human neuronal cells; NF-kB reporter expression; stronger effect = higher value; fold change at 12.5 µM; actives 1.6% (n = 190,000); in the data active = fold change above about 3.3
# STAT1 activator: STAT1 signaling activation; NIH 3T3 STAT1-luciferase reporter, IFN-gamma, luminescence; 100% = IFN-gamma alone, no compound; activation (% of control), % at 5.5 µM; actives 2.6% (n = 200,000);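 active = activation above the screen-wide mean activation plus 3 SD, cut at about 130% in these data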;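 note: raw ratio to IFN-gamma control signal so 100% means no change and 0% no light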
# An asterisk follows results filed as active; · = not tested or not shown. Sampled rows, rich in hits. Any-hit rate of the full collection: about 4.6%.
SMILES,p97 inhibitor,APP 5'UTR act,Mdm2 ligase inh,Wee1 stabilizer,NF-kB expr up,STAT1 activator
Cc1ccccc1NC(=O)c1cc([N+](=O)[O-])ccc1NCCN1C(=O)CCC1=O,1.0,-15.7,3.4,1.8,1.14,95.7
O=C(Nc1ccc(Cl)cc1)N1CCCN(c2ccc(C(F)(F)F)cc2[N+](=O)[O-])CC1,0.6,·,-14.1,4.1,·,·
CCOC(=O)COc1ccccc1C1Nc2ccccc2C(=O)N1c1cccc(Cl)c1 (stereo not drawn),-6.8,60.4,-1.2,1.6,2.12,108.5
Cc1nc2nc(-c3ccc(Cl)cc3)cn2nc1C,-2.5,85.5,-65.8,-1.3,3.31*,94.4
CC(C)Cn1c(N)c(C(=O)COC(=O)c2ccc(O)cc2)c(=O)n(C)c1=O,1.4,12.0,-3.7,-3.5,1.01,97.2
CC(C)(C)NC(=O)NC(=O)CN1CCN(c2cccc(Cl)c2)CC1,2.6,·,·,-2.1,·,·
Cn1c2ccccc2c2cc(C(=O)NNC(=O)CCl)sc21,13.7,7.1,-10.7,-2.2,2.03,132.9*
CCOc1ccc(S(=O)(=O)NCCCN2CCCC2=O)cc1,8.3,-2.4,-11.2,-3.9,0.98,100.0
Nc1nc2ccccc2n1C(=O)c1cccs1,-11.7,79.7,-34.2,4.4,4.68*,112.6
COc1ccc(Oc2nnc(C)c3ccccc23)cc1,-2.8,38.3,-13.4,-3.3,3.47*,129.6*
CCOc1ncccc1C(=O)OCc1ccc(C(=O)OC)cc1,-5.1,-9.9,-9.2,0.9,1.72,130.0*
CN(C)/C=C/C(=O)c1ccccc1,9.1,·,·,1.4,·,·
Cc1nc2ccc(NC(=O)c3ccc4ccccc4n3)cc2s1,2.0,75.7,-14.6,-2.0,2.32,134.9*
Cc1ccc(-c2nc3cc(Cl)ccc3o2)cc1,1.8,26.7,-52.2,-2.3,8.49*,162.0*
Cc1ccc(C(=O)OCC(=O)N2CCc3ccccc32)cc1,1.7,9.4,-9.1,7.2,2.27,128.9*
COc1ccc(-c2cc(=Nc3ccc(C)cc3)c3ccccc3o2)cc1,-0.6,-4.6,5.0,-0.7,1.2,98.5
CCN(CC)c1ccc2cc(C(N)=O)c(=O)oc2c1,-0.2,11.7,5.0,-0.1,1.82,133.0*
CC1(C)CC(=O)C=C(C(=O)N2CCCC(C(=O)c3cccc(Cl)c3)C2)O1 (stereo not drawn),-2.6,1.4,5.2,1.6,1.04,89.8
CCN(CC)c1ccc(NC(=O)CCCCCN2C(=O)c3ccccc3C2=O)cc1,-2.2,-5.1,1.9,11.4*,1.04,107.1
O=C(NCC1CCCO1)C(Cc1ccccc1)N1C(=O)C2C3C=CC(C4CC34)C2C1=O (stereo not drawn),2.1,10.2,-4.7,6.5,0.62,83.1
COc1cc(/C=C(\C#N)c2nc3ccc(C)cc3[nH]2)c([N+](=O)[O-])cc1OC,1.8,21.2,-0.6,3.4,0.42,90.2
CCOC(=O)C(C(C)=O)c1c(Br)c(O)c(O)c2c(C(=O)c3ccc(C)cc3)coc12 (stereo not drawn),10.8,4.7,·,7.2,4.46*,94.4
Cc1cc(CNC(=S)Nc2ccc(Br)cc2Cl)nn1C,-0.4,9.0,1.2,0.5,1,99.2
CCOC(=O)c1c(C)n(-c2ccc(C)cc2)c2c(C(C(C)=O)C(=O)O)c(Br)c(O)c(O)c12 (stereo not drawn),1.0,-5.5,-12.5,2.2,0.71,101.7
COc1ccc2c(c1)Cc1sc(NC(=O)c3cccs3)nc1-2,5.7,115.0,-14.6,-0.8,1.55,149.3*
SMILES,p97 inhibitor,APP 5'UTR act,Mdm2 ligase inh,Wee1 stabilizer,NF-kB expr up,STAT1 activator
C=CCc1cc(C=O)cc(OCC)c1O,3.0,-2.8,1.1,3.6,0.95,106.9
COC(=O)Cn1c(=O)sc2ccccc21,-0.3,-3.6,-8.5,10.1*,0.99,99.5
N#Cc1nc(Cc2ccccc2)oc1NCCN1CCOCC1,-2.4,-3.2,32.0*,-1.0,1.13,100.3
S=C(c1ccc(-c2ccccc2Cl)o1)N1CCOCC1,0.3,35.5,-7.5,3.3,2.51,119.2
COc1cccc(NC(=O)CSC2=C(C#N)C(c3ccco3)C3=C(CCCC3=O)N2)c1 (stereo not drawn),8.4,-7.5,-9.2,10.4*,1.62,99.9
OCC(O)CN1CCCC1 (stereo not drawn),0.6,·,-2.5,-0.3,·,·
Cc1c(CCOC(=O)c2cc([N+](=O)[O-])cc([N+](=O)[O-])c2)sc[n+]1CCCCS(=O)(=O)[O-],2.2,-21.7,-7.5,-0.8,1.08,97.3
COc1cccc2cc(C(=O)Oc3ccc(NC(C)=O)cc3)c(=O)oc12,6.6,-2.2,-2.3,-0.3,1.08,110.4
CCCCC/C(=N\NC(=O)Nc1ccccc1)c1ccccc1,-1.0,21.7,-16.1,9.2*,1.17,98.5
Cc1ccc(S(=O)(=O)Nc2cc(=O)[nH]c3c2CCC3)cc1,4.7,·,-6.8,1.2,·,·
Cc1ccc(CC(=O)Nc2ncc([N+](=O)[O-])s2)cc1,3.4,12.4,-12.5,2.7,1.8,115.8
CN(C)/C=C(/C(=O)c1ccc(Cl)cc1)S(=O)(=O)c1ccc(Cl)cc1,4.5,10.3,-7.5,0.1,1.29,99.0
COc1ccc(CCNC(=O)Cn2cnc3scc(-c4ccccc4)c3c2=O)cc1OC,4.3,0.8,-9.7,8.7,1.16,98.1
Cc1c(Cl)cccc1NC(=O)COC(=O)c1c2c(nc3ccccc13)CCN(Cc1ccccc1)C2,-1.0,-9.5,-16.2,2.3,0.42,102.1
c1coc(-c2nnc(-c3ccc4c(c3)OCO4)o2)c1,2.6,88.2,-29.4,-0.9,2.62,132.6*
COc1ccc(CC(=O)N2N=C(c3ccncc3)CC2(O)C(F)(F)F)cc1 (stereo not drawn),0.8,-2.0,0.4,4.1,0.92,89.0
CCOC(=O)c1ccc(NS(=O)(=O)c2cnc[nH]2)cc1,-0.3,-7.3,-13.1,11.3*,1.05,98.0
CCOC(=O)Nc1sc(C)nc1-c1ccccc1,-4.9,4.7,-3.6,0.3,1.01,104.4
COC(=O)c1cnn(-c2nc(OC)cc(OC)n2)c1C,-5.8,4.0,-6.3,-0.5,1.27,97.2
CCSc1nc2c([nH]c3ccccc32)c(=O)n1C,4.0,-1.1,-5.6,2.0,1,101.5
CCS(=O)(=O)N1Cc2ccccc2CC1C(=O)Nc1cccc(C)c1 (stereo not drawn),-2.5,8.1,-8.6,9.9*,2.05,115.6
O=C(CCc1ccccc1)Nc1ccc2c(c1)OCCO2,9.1,132.1,-12.3,0.2,4.54*,145.4*
Cc1nc2cc3c(cc2c(C)c1C(=O)OC(C)C)OCO3,1.1,-7.7,-3.3,-0.3,1.33,110.6
COc1ccc(O)c(-c2cc(-c3cccc(Br)c3)n[nH]2)c1,8.6,84.7,9.6,6.9,3.43*,102.2
O=C(O)C(=O)/C(=C\c1ccc(Cl)cc1)c1ccc2ccccc2n1,2.0,85.8,-8.4,-0.5,1.12,130.1*
O=C(CSc1cccc2cccnc12)N1CCCC1,9.9,-27.7,8.9,7.3,5.05*,96.7
COc1ccc(CN(CC2CCC(C(=O)O)CC2)C(=S)Nc2cc(Cl)ccc2OC)cc1 (stereo not drawn),-0.6,-7.8,-13.3,0.9,1,99.0
CCOC(=O)c1[nH]c(C)c(C(=O)c2ccc(C)cc2)c1C,-3.0,-94.9,0.5,9.5*,1.86,116.7
